SENP1 FRET inh: human SENP1 catalytic domain inhibitors, primary screen, biochemical, FRET, uHTS; recombinant SENP1 catalytic domain, CyPet-SUMO1-YPet FRET cleavage; inhibition, % at 10 µM; 360,000 tested, 0.21% active; AID 624204, 2012;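 active means inhibition at least 30% at 10 µM, raw YFP signal under a set limit, fluorescence ratio 0.5 to 1.5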
Target sequence (Q9P0U3 419-644 limits assumed): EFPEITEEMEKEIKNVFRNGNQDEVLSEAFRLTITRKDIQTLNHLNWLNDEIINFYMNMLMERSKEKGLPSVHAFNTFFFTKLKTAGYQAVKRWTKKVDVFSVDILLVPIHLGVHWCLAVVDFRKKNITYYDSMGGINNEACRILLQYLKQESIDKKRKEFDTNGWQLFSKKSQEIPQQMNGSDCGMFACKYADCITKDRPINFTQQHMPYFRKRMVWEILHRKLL
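Assay system: hSENP1 catalytic domain, recombinant. Amount: SENP1 enzyme, 20 pM final. Schedule: 50 min reaction, RT, dark. Technique: FRET, CFP and YFP emission. Control set: no-enzyme wells low, DMSO-plus-enzyme wells high control.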
VLA-4 inh: inhibition in human VLA-4 binding assay, primary screen, VLA-4 allosteric modulator project, MLPCN library, flow cytometry, VLA-4 expressing cells; Integrin alpha-4 (Homo sapiens), P13612; ligand binding flow cytometry; inhibition, % (about 7 µM as worked out from the volumes in the protocol); 330,000 tested, 0.2% active; AID 2557, 2010; in the data active means inhibition above about 50%
Myeloid diff MLP: induction of myeloid progenitor differentiation, primary screen, cell-based, flow cytometry, MLPCN library | calls only at 10 µM | 360,000 tested, 1% active | ER-HoxA9 myeloid progenitors, lysozyme-GFP differentiation;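 active means normalized GFP-positive differentiation at or above the plate's own cutoff, the solvent-only control mean plus 3 SD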;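 further: cells exposed to compound for four days before flow analysis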
Platelet DG rel: inhibitors of platelet dense granule secretion, primary screen, cell-based, MLPCN, human platelets; human platelet-rich plasma, SFLLRN dense granule ATP release, luminescence; inhibition, %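 (compounds screened at 7.5 µM in platelet-rich plasma)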; 300,000 tested, 0.22% active;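 active means mean replicate score, as percent of positive control, at or above 50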
VLA-4 mod pick: retest of VLA-4 allosteric modulators, confirmation, cell-based, cherry-picked plates, U937, HUTS-21 LIBS antibody | shares compounds with VLA-4 inh | U937 cells, HUTS-21 LIBS mAb binding, flow cytometry; LDV ligand present at threefold Kd | inhibition, % at 6.7 µM | 1,300 tested, 2% active | AID 2813, 2010; in the data active means inhibition above about 40%
Myeloid diff: inducers of myeloid progenitor differentiation, confirmation, cell-based, GFP/Mac1 flow cytometry, cherry pick 01 | ER-HoxA9 myeloid progenitors, GFP/Mac1 double-positive flow | calls only | 2,300 tested, 2% active | shares compounds with Myeloid diff MLP;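 active means share of green or green-and-red cells above 9 and 9% in run 1 or 4 and 3% in run 2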
GFP autofluor: counter-screen for myeloid differentiation promoters: compound fluorescence | shares compounds with Myeloid diff MLP | ER-HoxA9 myeloid progenitors, no estrogen, GFP autofluorescence flow cytometry; vehicle wells 0%, positive control 100% | fluorescence response, % (concentration not given with the values) | 2,300 tested, 7.4% active | AID 651707;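 active means over 5% cells positive for green fluorescent reporter, or over 2% positive for both it and APC stain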
Hits are given with their value; i = inactive; nt = not tested or not shown; + = active, no number. Hits are enriched below; roughly 1.5% of the tested compounds scored in any of these assays.

SMILES	SENP1 FRET inh	VLA-4 inh	Myeloid diff MLP	Platelet DG rel	VLA-4 mod pick	others
CCC(=O)c1cn(CC(=O)Nc2ccccc2F)c2ccccc12	i	i	i	i	i
CCC(=O)c1cn(CC(=O)Nc2ccc(C)cc2)c2ccccc12	i	i	i	i	i
COC(=O)c1cn(CC(=O)Nc2ccccc2C)c2ccccc12	i	i	i	i	i
Cc1ccc(S(=O)(=O)N2[C@@H](c3ccc(Cl)cc3)C(C(=O)O)=C[C@H]2CC2CCCC2)cc1	i	i	+	nt	i
CN1CCc2nc(SCC(=O)Nc3ccc(Cl)cc3)c(C#N)cc2C1	i	105.5	i	i	i
Cc1ccc(OCCNC(=O)c2cc(C(=O)NCCOc3ccc(C)cc3)cc([N+](=O)[O-])c2)cc1	i	i	i	i	nt
CCOc1ncnc2c1[nH]c1ccccc12	i	i	i	i	i
COc1ccc(CNC(=O)Cn2c(=O)oc3ccccc32)cc1OC	i	97.0	i	nt	i	Myeloid diff=i;GFP autofluor=i
COc1ccccc1N1CCCSC1=Nc1ccccc1	i	nt	i	nt	nt
COCCNC(=O)c1ccc(S(=O)(=O)N2CCCc3ccccc32)cc1	i	i	i	i	i
CN(Cc1nc2ccccc2c(=O)[nH]1)C(=O)COc1ccccc1Cc1ccccc1	i	i	i	nt	nt
CCOc1cnn(-c2ccccc2)c(=O)c1Cl	i	i	i	i	i
COc1cccc(-n2cc(CN(C)Cc3nc(Cc4cccc(F)c4)no3)cn2)c1	i	i	i	i	nt	Myeloid diff=i;GFP autofluor=i
O=C(ON=C1CCN(S(=O)(=O)c2ccccc2)CC1)c1ccc(F)cc1	i	i	i	i	nt
CC(CCCN1CCCC1)Nc1ccnc2cc(Cl)ccc12 (stereo not given)	i	nt	i	nt	nt
CC1CCCCN1C(=O)c1ccc(C(=O)N2CCCCC2C)cc1 (stereo not given)	i	i	i	i	nt	Myeloid diff=i;GFP autofluor=i
C[C@@H]1CC=C[C@H]2[C@H]1C(=O)N(Cc1ccccc1)[C@H]2c1ccc(-c2ccc(F)cc2)cc1F	i	i	i	i	nt	Myeloid diff=i;GFP autofluor=i
OCC[C@H]1NCc2cc(CO)cc(-c3ccccc3)c21	i	nt	i	nt	nt	Myeloid diff=i;GFP autofluor=i
CC(C)c1ccc(NC(=O)C(c2ccccc2)N2CC(=O)Nc3ccccc32)cc1 (stereo not given)	i	71.8	i	i	i
CCCCn1nc(NC(=O)CC(C)C)c2cc3cc(OC)ccc3nc21	i	i	i	i	nt
CCC(=O)c1cn(CC(=O)Nc2ccc(OC)cc2)c2ccccc12	i	57.2	i	i	i
CCC(C(=O)Nc1sc(C(N)=O)c(C)c1C(=O)OC)c1ccccc1 (stereo not given)	i	i	i	nt	nt	Myeloid diff=i;GFP autofluor=i
Cn1ccnc1SCC(=O)Nc1cc(C(F)(F)F)ccc1N1CCOCC1	i	i	i	i	nt	Myeloid diff=i;GFP autofluor=i
N#C/C(=C\c1cccs1)c1nc2ccccc2[nH]1	i	i	i	i	nt
CCOc1ccc(S(=O)(=O)Nc2ccccc2C(=O)N(C)C2CCN(C)CC2)cc1	i	49.7	i	nt	i	Myeloid diff=i;GFP autofluor=i
SMILES	SENP1 FRET inh	VLA-4 inh	Myeloid diff MLP	Platelet DG rel	VLA-4 mod pick	others
COc1ccc(C(=O)N(CCc2ccccc2)Cc2ccccc2)c(OC)n1	i	i	i	i	i
CCCOc1ncnc2c1[nH]c1ccc(C)cc12	nt	i	nt	i	i
COc1ccc(S(=O)(=O)n2nc(C)cc2C)cc1OC	i	i	i	i	nt
COc1ccc(S(=O)(=O)N2CCOCC2)cc1NC(=O)COC(=O)C1COc2ccccc2O1 (stereo not given)	i	i	i	i	i
O=C(CCC(=O)N(CC(=O)NC1CCCCC1)c1ccc2c(c1)OCO2)Nc1ccccn1	i	i	i	i	nt	Myeloid diff=i;GFP autofluor=i
Cc1ccc(/C=C/c2nnc(-c3cccs3)o2)cc1	i	i	i	i	nt	Myeloid diff=i;GFP autofluor=i
CCc1cc(C(=O)c2ccccc2OC)c(N)s1	i	i	i	i	nt	Myeloid diff=i;GFP autofluor=i
O=C(NCC(Cl)c1ccc2ccccc2c1)c1c(F)cccc1F (stereo not given)	i	i	i	i	nt
CCOc1ccccc1C(C(=O)NCCOC)N(CCOC)C(=O)Cn1nnc2ccccc21 (stereo not given)	i	i	i	i	nt	Myeloid diff=i;GFP autofluor=i
CC(C)(C)[C@@H]1C=C(C(=O)O)[C@H](c2ccc(Cl)cc2)N1S(=O)(=O)c1ccccc1	i	i	+	nt	i	Myeloid diff=i;GFP autofluor=i
CCCCC[C@@H]1C=C(C(=O)O)[C@H](c2ccc(Br)cc2)N1S(=O)(=O)c1ccc(C)cc1	i	i	i	nt	i
CN1CCN(c2cc3c(c4c2[nH]c2ccccc24)C(=O)CC(C)(C)C3)CC1	i	i	i	i	nt	Myeloid diff=i;GFP autofluor=i
CCCC[C@@H]1C=C(C(=O)O)[C@H](c2ccc3c(c2)OCO3)N1S(=O)(=O)c1ccc(C)cc1	i	i	i	nt	i
CN1C(=O)Cc2cc(S(=O)(=O)Nc3ccc(N4CCOCC4)cc3)ccc21	i	i	i	i	i
CCCC[C@@H]1C=C(C(=O)O)[C@H](c2ccc(Cl)cc2)N1S(=O)(=O)c1ccc(C)cc1	i	i	i	nt	i
O=C1C2C3C=CC(CO)(O3)C2C(=O)N1c1ccccc1-c1ccccc1 (stereo not given)	i	49.8	i	nt	i
CCNC(=O)COC(=O)c1cc(S(=O)(=O)N2CCCc3ccccc32)ccc1Cl	i	i	i	i	i
CCCCn1c(SCC(=O)Nc2ccc3c(c2)CCC3)nc2ccccc2c1=O	i	i	i	i	i
COc1ccc(-n2cnc3cc([N+](=O)[O-])ccc32)cc1	i	nt	i	i	nt
COc1ccccc1CCn1c(N)cc(=O)[nH]c1=O	i	i	i	i	nt
C=CCn1c(=NC(=O)c2ccc(S(=O)(=O)N3CCCc4ccccc43)cc2)sc2cc(S(N)(=O)=O)ccc21	i	i	i	i	nt
O=C(Cn1nc2n(c1=O)-c1ccccc1SC2)N/N=C/c1cccnc1	i	i	i	i	nt
